Measured values from ChEMBL document CHEMBL4834404, “Template-Hopping Approach Leads to Potent, Selective, and Highly Soluble Bromo and Extraterminal Domain (BET) Second Bromodomain (BD2) Inhibitors” (J Med Chem, 2021).

Experiments:
[1] = target: T1, Bromodomain-containing protein 2 (Homo sapiens, UniProt P25440); assay: Inhibition of 6His-Thr-BRD2 (1 to 473 residues) BD1 domain (unknown origin) incubated for 30 mins by TR-FRET assay
Homo sapiens = species on record: Homo sapiens; assay: Selectivity index, ratio of pIC50 of BRD4 BD1 (unknown origin) to pIC50 of BRD4 BD2 (unknown origin)
[2] = target: T2, Bromodomain-containing protein 3 (Homo sapiens, UniProt Q15059); assay: Inhibition of 6His-Thr-BRD3 (1 to 435 residues) BD2 domain Y348A or Y73A mutant (unknown origin) incubated for 30 mins by TR-FRET assay
Target sequence in this assay (Q15059 2-726 limits assumed): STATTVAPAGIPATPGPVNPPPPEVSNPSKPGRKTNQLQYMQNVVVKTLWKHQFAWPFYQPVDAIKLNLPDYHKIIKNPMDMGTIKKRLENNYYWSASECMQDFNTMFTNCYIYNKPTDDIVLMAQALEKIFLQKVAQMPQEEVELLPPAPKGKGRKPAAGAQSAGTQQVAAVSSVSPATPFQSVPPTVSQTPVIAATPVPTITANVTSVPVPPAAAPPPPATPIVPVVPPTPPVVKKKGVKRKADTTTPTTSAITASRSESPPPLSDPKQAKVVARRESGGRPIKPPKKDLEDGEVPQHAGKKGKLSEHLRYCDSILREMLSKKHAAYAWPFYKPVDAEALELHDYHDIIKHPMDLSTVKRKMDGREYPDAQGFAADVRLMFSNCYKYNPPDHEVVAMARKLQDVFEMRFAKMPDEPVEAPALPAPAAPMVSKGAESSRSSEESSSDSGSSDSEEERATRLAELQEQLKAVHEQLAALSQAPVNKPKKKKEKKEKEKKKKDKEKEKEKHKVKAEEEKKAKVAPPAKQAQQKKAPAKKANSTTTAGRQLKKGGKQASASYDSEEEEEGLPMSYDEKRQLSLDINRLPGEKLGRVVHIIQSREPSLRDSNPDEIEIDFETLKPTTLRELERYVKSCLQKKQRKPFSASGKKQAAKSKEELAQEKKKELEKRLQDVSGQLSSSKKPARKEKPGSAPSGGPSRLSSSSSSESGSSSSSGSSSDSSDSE

[3] = Volume of distribution at steady state in Wistar Han rat at 1 mg/kg, iv measured upto 7 hrs by LC-MS/MS analysis; format: ADME, organism-based; conditions: in vivo, read-out: Vdss
Method in brief: (§1)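 Surgically cannulated male Wistar Han rats (femoral vein dosing, jugular vein sampling), given 1 h iv infusion at target 1 mg/kg, 0.2 mg/mL in DMSO/10% (w/v) Kleptose HPB in saline (2:98 v/v); n = 1. Serial 25 μL blood samples predose to 7 h; parent compound by LC-MS/MS (LLQ 1−2 ng/mL); non-compartmental analysis of blood concentration−time profiles.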

[4] = Oral bioavailability in Wistar Han rat at 3 mg/kg measured upto 24 hrs by LC-MS/MS analysis; format: ADME, organism-based; conditions: in vivo
Method in brief: (§2)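 Three naive male Wistar Han rats dosed by oral gavage at target 3 mg/kg, suspended in 1% (w/v) methylcellulose aq at 0.6 mg/mL. Serial 25 μL blood samples via tail vein up to 24 h; parent compound by LC-MS/MS (LLQ 1 ng/mL) against standards in control blood; non-compartmental PK analysis.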

[5] = AUC in Wistar Han rat at 1 mg/kg, iv measured upto 7 hrs by LC-MS/MS analysis; format: ADME, organism-based; set-up: route intravenous, dose 1 mg/kg, time <=7; conditions: in vivo; method in brief: as §1
[6] = Dose normalized AUC in Wistar Han rat at 3 mg/kg, po measured upto 24 hrs by LC-MS/MS analysis; format: ADME, organism-based; conditions: in vivo; method in brief: as §2
Blood = assay: Inhibition of LPS-stimulated MCP-1 production in human whole blood incubated for 24 hrs by mesoscale assay; format: functional, tissue-based
Method in brief: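 Sodium-heparinized human whole blood preincubated 30 min with compound (DMSO dilutions, 140× stocks) at 37 °C, 5% CO₂, then stimulated with Salmonella typhosa LPS (200 ng/mL final) for 24 h. PBS added, plates centrifuged, supernatant MCP-1 quantified by MesoScale Discovery immunoassay.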

[7] = Metabolic stability in human Hepatocyte assessed as intrinsic clearance at 0.5 uM incubated for 120 mins by LC-MS/MS analysis; format: ADME, tissue-based; conditions: hepatocytes, 2 h
[8] = target: T2, Bromodomain-containing protein 3; assay: Inhibition of 6His-Thr-BRD3 (1 to 435 residues) BD1 domain (unknown origin) incubated for 30 mins by TR-FRET assay
Target sequence in this assay (Q15059 whole entry, the tested form may be a part): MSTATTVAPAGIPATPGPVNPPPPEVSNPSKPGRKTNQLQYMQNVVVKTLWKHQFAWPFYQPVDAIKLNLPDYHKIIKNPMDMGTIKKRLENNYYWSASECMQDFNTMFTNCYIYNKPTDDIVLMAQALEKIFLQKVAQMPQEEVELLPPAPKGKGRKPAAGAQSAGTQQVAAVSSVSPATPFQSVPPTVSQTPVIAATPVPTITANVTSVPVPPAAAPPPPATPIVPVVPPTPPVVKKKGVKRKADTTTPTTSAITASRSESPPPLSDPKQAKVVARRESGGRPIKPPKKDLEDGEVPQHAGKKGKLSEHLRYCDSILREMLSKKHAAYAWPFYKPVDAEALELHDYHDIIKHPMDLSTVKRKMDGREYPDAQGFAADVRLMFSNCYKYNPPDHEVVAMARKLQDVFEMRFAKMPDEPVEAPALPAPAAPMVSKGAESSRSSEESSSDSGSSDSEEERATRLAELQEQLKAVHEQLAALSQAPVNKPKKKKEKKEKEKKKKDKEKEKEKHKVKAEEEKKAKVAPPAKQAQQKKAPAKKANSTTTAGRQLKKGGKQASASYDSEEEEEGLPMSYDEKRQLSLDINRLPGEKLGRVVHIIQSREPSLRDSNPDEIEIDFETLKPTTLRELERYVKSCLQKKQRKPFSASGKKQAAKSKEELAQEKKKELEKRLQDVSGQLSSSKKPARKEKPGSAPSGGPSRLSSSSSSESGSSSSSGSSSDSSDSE

[9] = Metabolic stability in rat Hepatocyte assessed as intrinsic clearance at 0.5 uM incubated for 60 mins by LC-MS/MS analysis; format: ADME, tissue-based; conditions: hepatocytes, 1 h
[10] = Unbound clearance in Wistar Han rat at 1 mg/kg, iv measured upto 7 hrs by LC-MS/MS analysis; format: ADME, organism-based; conditions: in vivo
[11] = Permeability of compound; format: ADME; conditions: not told; read-out: permeability
[12] = target: Bromodomain-containing protein 4 (Homo sapiens, UniProt O60885, Y390A); assay: Inhibition of 6His-Thr-BRD4 (1 to 477 residues) BD2 domain Y390A mutant (unknown origin) incubated for 30 mins by TR-FRET assay
[13] = Solubility of compound by CLND assay; format: physicochemical
[14] = Half life in Wistar Han rat at 1 mg/kg, iv measured upto 7 hrs by LC-MS/MS analysis; format: ADME, organism-based; conditions: in vivo; method in brief: as §1
[15] = target: T1, Bromodomain-containing protein 2; assay: Inhibition of 6His-Thr-BRD2 (1 to 473 residues) BD2 domain Y386A or Y113A mutant (unknown origin) incubated for 30 mins by TR-FRET assay
[16] = target: T3, Bromodomain testis-specific protein (Homo sapiens, UniProt Q58F21); assay: Inhibition of 6His-FLAG-Tev-BRDT (1 to 397 residues) BD1 domain (unknown origin) incubated for 30 mins by TR-FRET assay
[17] = target: Bromodomain-containing protein 4 (Homo sapiens, UniProt O60885, Y97A); assay: Inhibition of 6His-Thr-BRD4 (1 to 477 residues) BD1 Y97A mutant (unknown origin) incubated for 30 mins by TR-FRET assay
Albumin = Albumin (Homo sapiens, UniProt P02768); assay: Binding affinity to human serum albumin; format: ADME; conditions: isolated protein
Chain of Albumin (P02768 whole entry): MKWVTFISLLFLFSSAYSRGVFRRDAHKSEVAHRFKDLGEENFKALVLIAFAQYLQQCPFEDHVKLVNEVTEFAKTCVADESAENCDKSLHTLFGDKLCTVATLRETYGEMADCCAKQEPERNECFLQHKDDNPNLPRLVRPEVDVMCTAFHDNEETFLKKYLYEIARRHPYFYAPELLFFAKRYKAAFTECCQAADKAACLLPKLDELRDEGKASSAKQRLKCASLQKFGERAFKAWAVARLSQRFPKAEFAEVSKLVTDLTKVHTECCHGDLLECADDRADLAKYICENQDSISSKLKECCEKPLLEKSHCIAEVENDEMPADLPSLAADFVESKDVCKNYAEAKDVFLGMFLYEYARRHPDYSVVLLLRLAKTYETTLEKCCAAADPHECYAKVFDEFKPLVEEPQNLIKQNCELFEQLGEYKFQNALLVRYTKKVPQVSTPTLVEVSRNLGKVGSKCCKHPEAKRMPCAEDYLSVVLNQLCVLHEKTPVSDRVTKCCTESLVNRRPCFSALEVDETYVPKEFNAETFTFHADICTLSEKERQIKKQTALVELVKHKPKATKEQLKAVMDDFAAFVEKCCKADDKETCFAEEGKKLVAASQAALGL
Method in brief: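 Chromatographic binding on chemically bonded HSA column (50 × 3 mm), 1.8 mL/min; mobile phase 50 mM ammonium acetate pH 7.4 with 2-propanol gradient (0−30% over 3 min, hold to 6 min, back to 0%); gradient retention time recorded.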

[18] = Inhibition of LPS-induced MCP1 production in PBMC (unknown origin); format: functional, tissue-based
[19] = target: Voltage-gated inwardly rectifying potassium channel KCNH2 (Homo sapiens, UniProt Q12809); assay: Inhibition of human ERG
Chain of Voltage-gated inwardly rectifying potassium channel KCNH2 (Q12809 whole entry, the tested form may be a part): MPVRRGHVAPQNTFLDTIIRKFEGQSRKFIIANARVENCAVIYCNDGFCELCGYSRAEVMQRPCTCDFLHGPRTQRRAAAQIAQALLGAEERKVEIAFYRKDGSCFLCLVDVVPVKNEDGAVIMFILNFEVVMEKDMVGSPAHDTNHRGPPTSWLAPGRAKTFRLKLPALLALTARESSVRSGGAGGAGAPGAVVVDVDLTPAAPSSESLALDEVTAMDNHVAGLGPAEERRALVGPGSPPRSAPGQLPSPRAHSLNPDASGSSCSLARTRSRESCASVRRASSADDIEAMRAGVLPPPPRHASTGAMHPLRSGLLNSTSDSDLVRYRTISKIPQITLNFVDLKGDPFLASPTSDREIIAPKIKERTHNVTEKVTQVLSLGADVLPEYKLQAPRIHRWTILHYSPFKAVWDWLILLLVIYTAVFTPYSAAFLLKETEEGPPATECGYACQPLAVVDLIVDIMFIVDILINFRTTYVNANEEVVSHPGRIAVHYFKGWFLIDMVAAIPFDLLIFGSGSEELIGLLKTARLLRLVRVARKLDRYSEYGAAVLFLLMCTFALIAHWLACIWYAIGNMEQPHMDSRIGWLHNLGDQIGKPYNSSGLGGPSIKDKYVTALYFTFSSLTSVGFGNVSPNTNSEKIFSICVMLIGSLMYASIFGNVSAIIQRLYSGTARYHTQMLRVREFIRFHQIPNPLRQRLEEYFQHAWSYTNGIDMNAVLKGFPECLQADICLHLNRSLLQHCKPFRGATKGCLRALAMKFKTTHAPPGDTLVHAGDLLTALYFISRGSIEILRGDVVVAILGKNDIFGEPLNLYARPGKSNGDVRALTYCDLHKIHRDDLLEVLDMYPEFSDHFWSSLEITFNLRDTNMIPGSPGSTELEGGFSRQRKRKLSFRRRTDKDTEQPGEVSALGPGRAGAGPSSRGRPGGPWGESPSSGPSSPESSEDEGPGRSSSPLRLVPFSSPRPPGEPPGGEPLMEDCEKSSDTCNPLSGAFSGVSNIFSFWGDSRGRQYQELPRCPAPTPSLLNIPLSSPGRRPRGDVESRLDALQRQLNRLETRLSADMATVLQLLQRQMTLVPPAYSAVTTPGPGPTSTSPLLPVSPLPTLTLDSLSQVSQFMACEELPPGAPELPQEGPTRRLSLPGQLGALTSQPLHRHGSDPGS

[20] = target: T3, Bromodomain testis-specific protein; assay: Inhibition of 6His-FLAG-Tev-BRDT (1 to 397 residues) BD2 domain Y309A or Y66A mutant (unknown origin) incubated for 30 mins by TR-FRET assay
[21] = Fraction unbound in Wistar Han rat at 1 mg/kg, iv measured upto 4 hrs by LC-MS/MS analysis; format: ADME, organism-based
Method in brief: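 Control Wistar Han rat blood dialyzed against PBS by rapid equilibrium dialysis, 4 h at 37 °C, compound at 200 and 1000 ng/mL; matrix-matched aliquots analysed by LC-MS/MS; unbound fraction from buffer/blood peak area ratios, mean of the two concentrations.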

[22] = Clearance in Wistar Han rat at 1 mg/kg, iv measured upto 7 hrs by LC-MS/MS analysis; format: ADME, organism-based; conditions: in vivo; method in brief: as §1

T1 sequence (P25440 whole entry, the tested form may be a part): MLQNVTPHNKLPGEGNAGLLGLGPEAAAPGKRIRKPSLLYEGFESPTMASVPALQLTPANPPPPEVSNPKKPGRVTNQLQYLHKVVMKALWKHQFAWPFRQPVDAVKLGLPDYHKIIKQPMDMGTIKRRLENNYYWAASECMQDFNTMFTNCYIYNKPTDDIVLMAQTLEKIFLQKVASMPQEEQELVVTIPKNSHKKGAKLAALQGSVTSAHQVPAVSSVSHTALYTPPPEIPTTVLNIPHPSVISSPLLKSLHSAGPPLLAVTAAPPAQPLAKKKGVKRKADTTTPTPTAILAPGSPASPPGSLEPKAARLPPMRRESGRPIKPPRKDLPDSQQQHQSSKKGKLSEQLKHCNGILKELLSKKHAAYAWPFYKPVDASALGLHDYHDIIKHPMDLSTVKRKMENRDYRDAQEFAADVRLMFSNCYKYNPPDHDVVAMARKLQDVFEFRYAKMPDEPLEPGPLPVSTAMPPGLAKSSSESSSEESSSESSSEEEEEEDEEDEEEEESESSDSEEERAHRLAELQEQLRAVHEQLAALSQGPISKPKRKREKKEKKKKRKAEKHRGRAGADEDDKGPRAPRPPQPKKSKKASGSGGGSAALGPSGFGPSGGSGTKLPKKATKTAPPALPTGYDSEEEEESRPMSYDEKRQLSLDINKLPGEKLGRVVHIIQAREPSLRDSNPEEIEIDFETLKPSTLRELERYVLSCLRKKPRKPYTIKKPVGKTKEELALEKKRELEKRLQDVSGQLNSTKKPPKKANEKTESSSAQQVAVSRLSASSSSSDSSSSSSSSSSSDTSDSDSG

## CCNC(=O)c1ccc(OCc2cccc(C)n2)c(-c2cn(C)nn2)c1
[1]
  IC50: > 50.1 µM
Homo sapiens
  Ratio pIC50: 200
[2]
  pIC50: 6.5
[3]
  Vd: 0.7 L/kg
[4]
  bioavailability: 59%
[5]
  AUC at 7 h: 873 ng·h/mL
[6]
  AUC/dose: 30 kg·min/L
Blood
  IC50: 2.51 µM
[7]
  CLH: 1.18 mL/min/g
[8]
  IC50: > 50.1 µM
[9]
  CLH: 1.09 mL/min/g
[10]
  CL free: 102 mL/min/kg
[11]
  Papp: 47 ×10⁻⁶ cm/s
[12]
  IC50: 0.251 µM
[13]
  solubility kinetic: ≥ 137 µg/mL
[14]
  half-life: 27 min
[15]
  pIC50: 5.8
[16]
  IC50: > 50.1 µM
[17]
  IC50: 50.1 µM
Albumin
  Activity: 84%
[18]
  IC50: 0.251 µM
[19]
  IC50: > 50.1 µM
[20]
  pIC50: 6.4
[21]
  fraction unbound at 4 h: 0.19
[22]
  clearance: 19 mL/min/kg
